# Compounds with a hit are over-represented: about 4% of the library has one in this group of screens.
# MPTP inh – permeability transition pore inhibition. AID 602449. inhibition, % at 10 µM. isolated mouse mitochondria, Ca2+ swelling absorbance, 30 min. actives 1.4% (n = 360,000);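 active = inhibition of 50% or more, scaled per plate between neutral and stimulator controls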;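 also: 0% = DMSO wells given calcium and 100% = 1 mM EGTA wells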
# TAAR1 ag – agonists of human TAAR1. Q96RJ0. CHO RD-HGA16 TAAR1, Fluo-8 calcium fluorescence; vehicle wells 0%, saturating PEA agonist 100%. activation, % at 3 µM. actives 0.99% (n = 360,000). AID 624467;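 active = activation above the mean activation of all test compounds in the run plus 3 SD, cut at about 38% in these data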
# Target sequence (Q96RJ0 whole entry, looked up): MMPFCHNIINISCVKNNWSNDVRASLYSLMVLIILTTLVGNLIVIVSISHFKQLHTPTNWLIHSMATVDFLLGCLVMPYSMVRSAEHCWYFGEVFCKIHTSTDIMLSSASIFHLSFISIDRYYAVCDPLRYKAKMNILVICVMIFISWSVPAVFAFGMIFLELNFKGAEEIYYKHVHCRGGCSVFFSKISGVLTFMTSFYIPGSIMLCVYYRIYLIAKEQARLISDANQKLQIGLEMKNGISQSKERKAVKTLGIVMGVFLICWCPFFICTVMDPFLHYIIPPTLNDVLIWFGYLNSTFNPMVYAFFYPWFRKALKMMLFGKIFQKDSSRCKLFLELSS
#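 Signal – calcium-sensitive Fluo-8 signal, excitation 470-495, emission 515-575 nm · System – RD-HGA16 (CHO) cells co-expressing Gα16 and hTAAR1 · Incubation – 17-24 h seeding, 75 min 37 °C dye, 30 min RT · Compound dosing – 3 µM single concentration · Repeats – no replicates (n 1)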
# TAAR1 antagonist – human TAAR1 antagonism. Q96RJ0. CHO RD-HGA16 TAAR1, Fluo-8 calcium fluorescence, antagonist. inhibition, % at 3 µM. actives 1.5% (n = 360,000);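 active = inhibition above a per-plate cutoff, the mean inhibition of test compounds on that plate plus 3 SD, cut at about 49% in these data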;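 also: 0% = DMSO plus EC80 beta-PEA response and 100% = DMSO alone without agonist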
#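 Test system: CHO RD-HGA16 cells bearing hTAAR1 | Reagent: β-PEA, EC80 | Compound dosing: 3 µM, single point | Schedule: Dye loading 75 min at 37 °C, then 30 min room temperature | Signal: Calcium fluorescence with Fluo-8 | Evaluation: Percent inhibition of PEA-evoked calcium signal, max/basal emission ratio | Control set: DMSO-only wells and EC80 β-PEA-stimulated wells | Repeats: Singlicate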
# DAGLB inh – diacylglycerol lipase beta (human) inhibition. actives 0.059% (n = 340,000). HEK293T DAGLB membrane lysate, EnzChek fluorogenic substrate. inhibition, % at 5.17 µM; in the data active = inhibition above about 34%;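 also: 0% = enzyme with vehicle and 100% = wells lacking enzyme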
# GPR7 antagonist – antagonists of human GPR7 (neuropeptides B/W receptor 1); P48145; GPR7-expressing cells, fluorescence antagonist assay; inhibition, % at 4.4 µM; actives 1.1% (n = 290,000); in the data active = inhibition above about 16%, passing the limit was not always enough;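 also: cells stimulated with the agonist NPW; 0% = agonist with vehicle and 100% = vehicle without agonist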
# Target sequence (P48145 whole entry, looked up): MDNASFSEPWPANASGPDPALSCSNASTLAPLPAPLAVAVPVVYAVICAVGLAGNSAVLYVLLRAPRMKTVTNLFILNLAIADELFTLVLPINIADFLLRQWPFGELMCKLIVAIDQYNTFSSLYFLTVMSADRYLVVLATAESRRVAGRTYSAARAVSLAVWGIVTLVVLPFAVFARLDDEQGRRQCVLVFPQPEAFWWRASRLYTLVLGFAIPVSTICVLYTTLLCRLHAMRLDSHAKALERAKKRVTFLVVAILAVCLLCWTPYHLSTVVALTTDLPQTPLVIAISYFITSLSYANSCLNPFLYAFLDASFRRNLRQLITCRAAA
# GPR7 antag cf – confirmation of human GPR7 antagonists; AID 1952; shares compounds with GPR7 antagonist; actives 52% (n = 2,400); GPR7-expressing cells, calcium fluorescence antagonist mode; inhibition, % at 4.4 µM; in the data active = inhibition above about 24%;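 also: stimulated with the GPR7 agonist NPW; 0% = agonist plus vehicle and 100% = vehicle alone without agonist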
# MCHR1 antagonist – counter-screen for GPR7 antagonists: antagonists of human MCHR1; shares compounds with GPR7 antagonist; inhibition, % at 4.4 µM; actives 62% (n = 2,400); AID 2148; MCHR1-expressing cells, fluorescence antagonist assay;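 also: 0% = vehicle with agonist and 100% = vehicle without agonist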
# Rh123 counter – mitochondrial membrane potential, counter-screen; isolated mitochondria, Rhodamine 123 fluorescence; shares compounds with MPTP inh; actives 78% (n = 5,000); inhibition, % at 10 µM;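 also: 0% = DMSO vehicle and 100% = positive control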
# MPTP swell DR – MPTP inhibition, dose response swelling confirmation. shares compounds with MPTP inh. isolated mitochondria swelling, absorbance. IC50, µM. actives 58% (n = 780). AID 651561; in the data active = IC50 below about 20 µM
# MPTP counter DR – MPTP inhibitor counter-screen activity, dose response; shares compounds with MPTP inh; isolated mitochondria counterscreen, fluorescence read-out; IC50, µM; actives 49% (n = 780); AID 651564; in the data active = IC50 below about 80 µM
# The depositor's hits bear a star; nt = no result shown. Rule as the data show it, unless noted: active = inhibition above about 22%; inactive = the rest.
SMILES,MPTP inh,TAAR1 ag,TAAR1 antagonist,DAGLB inh,GPR7 antagonist,GPR7 antag cf,MCHR1 antagonist,Rh123 counter,others
COc1ccc(Cn2cc(CN3CCc4onc(-c5ccc(Br)cc5)c4C3=O)nn2)cc1,2,1,10,nt,nt,nt,nt,nt,
Cc1cccc(C)c1NC(=O)CNC(=O)CNC(=O)c1ccc2ccccc2c1,0,1,-8,-2,nt,nt,nt,nt,
Cn1cc(S(=O)(=O)NCCc2ccccc2)c(=O)n(C)c1=O,3,1,-14,-2,-8,nt,nt,nt,
O=C(NCC1CC1(Cl)Cl)Nc1ccc(Cl)c(Cl)c1 (stereo unspecified),62*,2,26,-8,33*,13,58*,95*,
CCN(CC)CCNC(=O)CCc1c(C)nc2c(c(C)nn2-c2ccc(C)cc2)c1C,2,-2,-6,-1,nt,nt,18,nt,
COc1ccc(CCNC(=O)C(C)n2nc(C)c3c(C)n(-c4ccc(C)cc4)nc3c2=O)c(OC)c1 (stereo unspecified),2,10,10,1,5,nt,nt,nt,
CCCCCC(=O)N1C[C@@H](O)[C@H](n2cc(COC(=O)c3ccccc3)nn2)C[C@@H]1c1ccc(Cl)cc1,-1,0,13,-6,nt,nt,nt,nt,
COc1cccc(C(=O)N[C@@H](Cc2cccnc2)C(=O)N2CCC[C@H]2C(=O)NCc2ccccc2)c1,nt,0,-6,nt,nt,nt,nt,nt,
COc1cccc(CN(C)C(=O)c2cc(COc3ccc4ncccc4c3)on2)c1,97*,11,45,-2,33*,40*,57*,97*,
O=C(Nc1ccccc1)Nc1ccc2snnc2c1,101*,40*,17,2,25*,27*,60*,92*,
Fc1cc(Br)ccc1NC(=S)NCCc1ccccc1,79*,9,8,-15,38*,6,35*,83*,
COc1ccc(S(=O)(=O)N2CCN(c3nc(-c4cccnc4)nc4ccccc34)CC2)cc1,0,4,37,-8,nt,nt,nt,nt,
CC(C)COCC(CN(Cc1ccccc1)c1ccccc1)N1CCCC1 (stereo unspecified),92*,8,-16,2,46*,48*,31*,-5,MPTP swell DR=14*;MPTP counter DR=44*
N#Cc1nc(Cc2ccccc2)oc1NCc1ccccc1,2,3,11,-1,-2,nt,nt,nt,
CC(=O)Oc1c(C)cc(Cl)cc1C(=O)Nc1ccc([N+](=O)[O-])cc1Cl,85*,12,26,3,25*,59*,62*,91*,
Nc1ccc(CNC(=O)c2cc3cc(Cl)ccc3nc2N)cc1,17,6,-9,nt,nt,nt,nt,nt,
Nc1c2c(=O)[nH]c(O)cc2nn1-c1ccccc1,0,2,5,-1,nt,nt,nt,nt,
COc1ccccc1OCC(=O)Nc1ccc(NC(=O)COc2ccccc2OC)cc1,1,8,44,-2,-4,nt,nt,nt,
Cc1cc(OCC(=O)Nc2ccncc2)cc(C)c1Cl,94*,19,13,-7,29*,36*,60*,84*,
O=[N+]([O-])c1cccc(NC(=S)Nc2nc(-c3ccccc3Cl)cs2)c1,87*,5,17,0,27*,42*,55*,76*,
CCCCn1c(=O)[nH]c(=O)c2c1nc(-c1ccccc1F)n2Cc1ccccc1,0,4,-39,7,-7,nt,nt,nt,
COCCCNC(=O)C[C@H]1C[C@@]2(C(=O)OC)C(=C[C@H](C(C)C)O[C@@H]2C2CC2)N(Cc2ccccc2)C1=O,nt,0,-11,nt,nt,nt,nt,nt,
O=S1(=O)CC(N2CCN(CC3CC3)CC2)CN1Cc1cn(Cc2ccccc2C(F)(F)F)nn1 (stereo unspecified),-2,-1,4,nt,nt,nt,nt,nt,
O=C(Nc1ccccc1)Nc1ccc2nnsc2c1,83*,30,3,-3,33*,28*,62*,72*,
CC1CCN(CCOc2ccccc2-c2ccccc2)CC1,14,6,-10,2,21,nt,nt,nt,
SMILES,MPTP inh,TAAR1 ag,TAAR1 antagonist,DAGLB inh,GPR7 antagonist,GPR7 antag cf,MCHR1 antagonist,Rh123 counter,others
CCc1nc2ccc(C(=O)N3CCN(S(=O)(=O)CC)CC3)cn2c1N(CC)CCOC,-1,2,-24,nt,nt,nt,nt,nt,
Cc1c(NC(=O)COC(=O)c2cc(-c3ccc(-c4ccccc4)cc3)nc3ccccc23)c(=O)n(-c2ccccc2)n1C,1,1,19,-2,7,nt,nt,nt,
CCSc1nsc(NC(=O)Nc2cccc(OC)c2)n1,84*,9,32,2,28*,37*,61*,85*,
CCN(Cc1ccc(Br)s1)C(=O)CSc1nnc(C2CC2)n1C1CC1,2,8,-22,-1,nt,nt,nt,nt,
CN(C)CCCNS(=O)(=O)c1ccc(NC2CCCCCC2)c([N+](=O)[O-])c1,85*,25,-6,3,23*,48*,51*,81*,
O=C(NCc1cccnc1)Nc1cccc([N+](=O)[O-])c1,2,3,-3,-1,-12,nt,nt,nt,
Nc1nc(Cl)cc(N2CCC(c3cc(-c4ccc(Cl)cc4)n[nH]3)CC2)n1,98*,29,45,0,38*,26*,72*,90*,
Cc1ccc(S(=O)(=O)N2CCCc3nc(-c4ccc(Br)cc4)ccc32)cc1,nt,0,-24,nt,nt,nt,nt,nt,
CCc1ccc(-c2nc(SCC(=O)N(CC)C3CCS(=O)(=O)C3)n[nH]2)cc1 (stereo unspecified),-1,0,-1,3,nt,nt,nt,nt,
Fc1ccc(-n2cc(-c3ccccc3)c3c(NN4CCOCC4)ncnc32)cc1,-2,8,18,-1,-10,nt,nt,nt,
C=CCn1c(C)cc(C2=NNC(=Nc3ccc(C)cc3)SC2)c1C,1,0,17,3,-9,nt,nt,nt,
COc1ccc(O)c(/C=N/Nc2nc(C)cc(-c3ccccc3)n2)c1,3,0,3,-1,nt,nt,nt,nt,
O=[N+]([O-])c1ccc(C2=NN(CCO)C(=Nc3ccc(OC(F)(F)F)cc3)SC2)cc1,54*,6,16,-5,28*,54*,37*,53*,
Cc1cc([N+](=O)[O-])nn1CCCC(=O)Nc1cc(Oc2ccccc2)cc([N+](=O)[O-])c1,22,7,5,-1,-1,nt,nt,nt,
CC1CCCC(NC(=S)Nc2ccc(SC(F)F)cc2)C1C (stereo unspecified),103*,13,34,-3,45*,32*,54*,97*,
